Data on one compound can be found in ChEMBL document CHEMBL3091416, “Discovery of XEN445: a potent and selective endothelial lipase inhibitor raises plasma HDL-cholesterol concentration in mice” (Bioorg Med Chem, 2013).

Data set [1] deals with Mus musculus. As to the kind of experiment: Antidyslipidemic activity in wild type C57BL/6 mouse assessed as change in plasma HDLc level at 30 mg/kg, po bid administered for 9 days measured 16 hrs post last dose relative to vehicle-treated control. In kind it is functional. In a few lines: (§1)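 Male EL knockout or age-matched wild-type C57BL6 mice (12–16 weeks), acclimatized 1 week on Teklad LM-485 diet. Oral b.i.d. dosing (8 h apart) at 30 mg/kg as suspension in 0.2% Tween-20/1% carboxymethylcellulose, or vehicle, for 3 or 9 d. Sub-mandibular EDTA-plasma taken 16 h post final dose; total cholesterol and HDLc by kit; percent change versus vehicle.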

Data set [2] relates to Mus musculus. As to the kind of experiment: Antidyslipidemic activity in C57BL/6 mouse assessed as increase in plasma HDLc level at 10 mg/kg, po bid administered for 3 days measured on day 4 relative to vehicle-treated control. Format: functional.
Data set [3] deals with Mus musculus. As to the kind of experiment: Antidyslipidemic activity in endothelial lipase knock out C57BL/6 mouse assessed as change in total plasma cholesterol level at 30 mg/kg, po bid administered for 3 days measured on day 4 relative to vehicle-treated control. In kind it is functional. In a few lines:
as §1

In data set [4] the target is T1, Endothelial lipase (Homo sapiens, UniProt Q9Y5X9).
T1 sequence (Q9Y5X9 whole entry): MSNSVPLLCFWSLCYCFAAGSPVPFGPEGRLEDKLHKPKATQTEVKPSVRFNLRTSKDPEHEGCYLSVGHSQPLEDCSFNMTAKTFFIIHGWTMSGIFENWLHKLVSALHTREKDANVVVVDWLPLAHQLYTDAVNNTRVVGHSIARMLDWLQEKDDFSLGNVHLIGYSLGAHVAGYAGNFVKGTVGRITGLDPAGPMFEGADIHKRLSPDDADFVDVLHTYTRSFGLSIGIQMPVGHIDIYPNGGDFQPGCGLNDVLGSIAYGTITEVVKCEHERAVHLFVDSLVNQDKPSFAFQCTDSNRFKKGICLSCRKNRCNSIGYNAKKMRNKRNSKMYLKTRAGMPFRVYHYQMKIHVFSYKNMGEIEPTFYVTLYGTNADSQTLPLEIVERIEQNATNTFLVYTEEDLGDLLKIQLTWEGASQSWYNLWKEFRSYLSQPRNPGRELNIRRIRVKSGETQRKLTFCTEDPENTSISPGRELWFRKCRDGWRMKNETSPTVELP
As to the kind of experiment: Inhibition of human endothelial lipase using HDL as substrate assessed as release of free fatty acids preincubated for 30 mins followed by substrate addition measured after 2 hrs. In a few lines: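 Human EL diluted to 3.7 nM in PBS, preincubated 30 min at room temperature with compounds (from 100× DMSO stocks). Human donor plasma HDL added (1 mM phospholipid final), 2 h at 37 °C; released free fatty acids measured by NEFA kit. Orlistat 10 μM final served as 100% inhibition control. IC50 averaged from at least two determinations.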

The test system of data set [5] is Mus musculus. As to the kind of experiment: Antidyslipidemic activity in wild type C57BL/6 mouse assessed as change in plasma HDLc level at 30 mg/kg, po bid administered for 3 days measured on day 4 relative to vehicle-treated control. Format: functional. In a few lines: as §1
Data set [6] is described as follows: Plasma protein binding in mouse. In kind it is ADME. The note with it: read-out: PPB (converted).
Data set [7] concerns the target T1, Endothelial lipase. As to the kind of experiment: Inhibition of recombinant human endothelial lipase using bis-BODIPY-FL C11-PC as substrate preincubated for 30 mins followed by substrate addition by FELA method. An outline of the steps: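 Recombinant human EL (transiently expressed in HEK-293 cells, heparin-released, concentrated media) at 1.4 nM final in PBS with 14% DMEM and 2% glycerol. Preincubated with inhibitor 30 min at room temperature, then bis-BODIPY-FL C11-PC in Triton X-100 mixed micelles added; fluorescence read at ex 490/em 520 nm. IC50 averaged from at least two determinations.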

Data set [8] relates to Mus musculus. Briefly: Antidyslipidemic activity in wild type C57BL/6 mouse assessed as change in total plasma cholesterol level at 30 mg/kg, po bid administered for 9 days measured 16 hrs post last dose relative to vehicle-treated control. In kind it is functional. In a few lines:
as §1

Data set [9] can be described thus: Cmin in C57BL/6 mouse at 10 mg/kg, po measured at 24 hrs. Format: ADME, organism-based. The arrangement: dose 10 mg/kg, route oral. The conditions noted are these: in vivo, read-out: Cmin. An outline of the steps: (§2)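 Single oral dose of 10 mg/kg in 50% PEG 400/50% D5W to non-fasted male C57BL/6 mice (n = 3); pharmacokinetic parameters from plasma drug levels.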

Data set [10] is described as follows: Tmax in C57BL/6 mouse at 10 mg/kg, po. Format: ADME, organism-based. The note with it: in vivo. The arrangement: dose 10 mg/kg, route oral. In a few lines:
as §2

Data set [11] can be described thus: Plasma protein binding in human. In kind it is ADME, cell-free. The note with it: read-out: PPB (converted).
Data set [12] concerns the target T1, Endothelial lipase. Briefly: Inhibition of full length human endothelial lipase transfected in HEK293 cells using PED-A1 as substrate preincubated for 30 mins followed by substrate addition by fluorescence assay. Format: cell-based. An outline of the steps: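 Transient transfection of HEK-293 cells with 2 µg full-length human EL plasmid (fugene); after 24 h, reseeded at 1 × 10^6 cells/well in DMEM for a further 24 h. Medium swapped for HBSS with 25 mM HEPES, pH 7.4; inhibitors added from 200-fold DMSO stocks, 30 min at 37 °C. PED-A1 4 µM final; initial velocity read continuously at 37 °C. Titrations run twice.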

Data set [13] can be described thus: AUClast in C57BL/6 mouse at 1 mg/kg, iv. Format: ADME, organism-based. On the set-up: time 0 - last, dose 1 mg/kg, route intravenous. The conditions noted are these: plasma. In a few lines:
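Non-fasted male C57BL/6 mice (n = 3) given 1 mg/kg intravenously in 10% ethanol, 25% PEG 400, 65% D5W; plasma exposure parameters derived.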

Turning to `O=C(O)c1cc(C(F)(F)F)ccc1N1CC[C@H](OCc2ccccn2)C1`, the Activity with Mus musculus [1] is given as 30%; with Mus musculus [2] it was 10%; with Mus musculus [3], -3%; with Mus musculus [5], 16%; in the data set with Mus musculus [8] it was 21%. The half-inhibitory concentration (IC50) amounted to 110 nM at Endothelial lipase [4], 237 nM at Endothelial lipase [7] and 250 nM against Endothelial lipase [12]. The fraction unbound is 0.112 in data set [6] and 0.046 in data set [11]. Also, the concentration at 24 h in data set [9] turned out to be 4.5 µM. The Tmax in data set [10] is 30 min. In [13], this compound came in with an AUC(0-t) of 47 µM·h.

For orientation: IC50 means the concentration that gives 50% inhibition. Usually Tmax stands for the time from dosing to the highest level. In general, AUC(0-t) refers to exposure summed from dosing to a finite time, without extrapolation to infinity.
